ChEMBL document CHEMBL4020830, “Design, Synthesis, and Evaluation of a Novel Series of Indole Sulfonamide Peroxisome Proliferator Activated Receptor (PPAR) α/γ/δ Triple Activators: Discovery of Lanifibranor, a New Antifibrotic Clinical Candidate” (J Med Chem, 2018)
In brackets after ≈: the same amount, converted by molar mass.

How the values were obtained:
Rattus norvegicus [1] = assay: Toxicity in Sprague-Dawley rat assessed as reduction in hematocrit level at 10 mg/kg for 4 weeks; assay type: organism-based; details: in vivo, 672 h
Rattus norvegicus [2] = assay: Toxicity in Sprague-Dawley rat assessed as increase in plasma volume at 10 mg/kg for 4 weeks by evans blue dye based assay; assay type: organism-based; details: in vivo, 672 h
Rattus norvegicus [3] = assay: Toxicity in Sprague-Dawley rat assessed as increase in heart weight at 10 mg/kg for 6 weeks; assay type: organism-based; details: in vivo, 1008 h
Rattus norvegicus [4] = assay: Toxicity in Sprague-Dawley rat assessed as increase in heart weight at 30 mg/kg for 6 weeks; assay type: organism-based; details: in vivo, 1008 h
[5] = Apparent permeability from apical to basolateral side in human Caco2 cells at 10 uM after 2 hrs by LC-MS/MS analysis; assay type: ADME, cell-based, Caco-2; details: Caco-2
[6] = Apparent permeability from basolateral to apical side in human Caco2 cells at 10 uM after 2 hrs by LC-MS/MS analysis; assay type: ADME, cell-based, Caco-2; details: caco-2, 2 h, 10 µM
[7] = Efflux ratio of apparent permeability in human Caco2 cells at 10 uM after 2 hrs by LC-MS/MS analysis; assay type: ADME, cell-based, Caco-2; details: Caco-2
[8] = Aqueous solubility in fasted state simulated intestinal fluid; assay type: physicochemical
[9] = target: T1, Peroxisome proliferator-activated receptor alpha (Homo sapiens, UniProt Q07869); assay: Transactivation of human GAL4-fused PPARalpha LBD expressed in African green monkey COS7 cells co-expressing 5Gal4 pGL3 TK Luc after overnight incubation by luciferase reporter gene assay; assay type: cell-based
T1 sequence (Q07869 whole entry): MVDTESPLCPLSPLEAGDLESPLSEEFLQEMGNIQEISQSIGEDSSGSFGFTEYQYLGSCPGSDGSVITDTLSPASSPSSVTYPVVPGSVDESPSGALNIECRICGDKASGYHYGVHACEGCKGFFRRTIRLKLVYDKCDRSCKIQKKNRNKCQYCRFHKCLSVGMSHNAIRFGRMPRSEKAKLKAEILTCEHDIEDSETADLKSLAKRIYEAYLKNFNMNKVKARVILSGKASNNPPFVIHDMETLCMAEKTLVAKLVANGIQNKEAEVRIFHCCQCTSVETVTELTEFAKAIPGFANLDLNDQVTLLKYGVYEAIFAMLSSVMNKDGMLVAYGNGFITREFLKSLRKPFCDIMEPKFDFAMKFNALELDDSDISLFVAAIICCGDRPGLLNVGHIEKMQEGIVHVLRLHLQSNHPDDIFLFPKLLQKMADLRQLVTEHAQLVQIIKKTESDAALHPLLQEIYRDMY
How it was run: (§1)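 Cell-based Gal-4 transactivation assay in COS-7 cells transfected with PPARα, PPARδ or PPARγ ligand-binding domain. EC50 and Emax were derived, with Emax as maximum activation in percent of control. EC50s are means of at least two independent experiments performed in triplicate.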

[10] = target: T2, Peroxisome proliferator-activated receptor alpha (Homo sapiens) (UniProt Q07869); assay: Transactivation of human GAL4-fused PPARalpha LBD expressed in African green monkey COS7 cells co-expressing 5Gal4 pGL3 TK Luc after overnight incubation by luciferase reporter gene assay relative to fenofibric acid; assay type: cell-based; how it was run: as §1
T2 sequence (whole entry): T1 sequence (Q07869 whole entry)

[11] = target: T3, Peroxisome proliferator-activated receptor delta (Homo sapiens, UniProt Q03181); assay: Transactivation of human GAL4-fused PPARdelta LBD expressed in African green monkey COS7 cells co-expressing 5Gal4 pGL3 TK Luc after overnight incubation by luciferase reporter gene assay; assay type: cell-based; how it was run: as §1
T3 sequence (Q03181 whole entry): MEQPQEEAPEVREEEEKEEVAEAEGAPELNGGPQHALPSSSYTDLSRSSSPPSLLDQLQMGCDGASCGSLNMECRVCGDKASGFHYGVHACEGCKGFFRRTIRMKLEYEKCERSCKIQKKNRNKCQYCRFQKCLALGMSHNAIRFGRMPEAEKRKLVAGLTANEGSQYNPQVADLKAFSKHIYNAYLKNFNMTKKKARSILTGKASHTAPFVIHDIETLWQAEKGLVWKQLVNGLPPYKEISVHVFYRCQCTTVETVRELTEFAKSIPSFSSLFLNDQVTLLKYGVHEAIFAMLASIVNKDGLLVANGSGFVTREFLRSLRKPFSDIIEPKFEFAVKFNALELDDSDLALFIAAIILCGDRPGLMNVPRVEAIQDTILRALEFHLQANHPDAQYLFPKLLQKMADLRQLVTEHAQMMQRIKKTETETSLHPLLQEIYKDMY

[12] = target: T4, Peroxisome proliferator-activated receptor delta (Homo sapiens) (UniProt Q03181); assay: Transactivation of human GAL4-fused PPARdelta LBD expressed in African green monkey COS7 cells co-expressing 5Gal4 pGL3 TK Luc after overnight incubation by luciferase reporter gene assay relative to GW501516; assay type: cell-based; how it was run: as §1
T4 sequence (whole entry): T3 sequence (Q03181 whole entry)

[13] = target: T5, Peroxisome proliferator-activated receptor gamma (Homo sapiens, UniProt P37231); assay: Transactivation of human GAL4-fused PPARgamma LBD expressed in African green monkey COS7 cells co-expressing 5Gal4 pGL3 TK Luc after overnight incubation by luciferase reporter gene assay; assay type: cell-based; how it was run: as §1
T5 sequence (P37231 whole entry): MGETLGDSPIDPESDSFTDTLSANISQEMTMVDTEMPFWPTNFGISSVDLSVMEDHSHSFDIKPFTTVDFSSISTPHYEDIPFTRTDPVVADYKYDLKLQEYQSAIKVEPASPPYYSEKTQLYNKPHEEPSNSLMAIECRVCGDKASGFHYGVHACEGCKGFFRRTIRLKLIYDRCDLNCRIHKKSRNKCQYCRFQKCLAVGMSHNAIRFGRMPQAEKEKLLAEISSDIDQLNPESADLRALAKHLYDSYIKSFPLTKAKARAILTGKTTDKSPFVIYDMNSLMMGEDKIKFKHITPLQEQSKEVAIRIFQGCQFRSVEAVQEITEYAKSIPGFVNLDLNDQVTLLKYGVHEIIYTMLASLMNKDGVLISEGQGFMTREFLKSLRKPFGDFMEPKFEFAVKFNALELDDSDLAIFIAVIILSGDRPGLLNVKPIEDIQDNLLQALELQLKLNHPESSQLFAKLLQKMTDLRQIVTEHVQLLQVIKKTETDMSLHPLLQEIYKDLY

[14] = target: T6, Peroxisome proliferator-activated receptor gamma (Homo sapiens) (UniProt P37231); assay: Transactivation of human GAL4-fused PPARgamma LBD expressed in African green monkey COS7 cells co-expressing 5Gal4 pGL3 TK Luc after overnight incubation by luciferase reporter gene assay relative to rosiglitazone; assay type: cell-based; how it was run: as §1
T6 sequence (whole entry): T5 sequence (P37231 whole entry)

[15] = Cmax in C57Bl6 mouse at 10 mg/kg, po administered as single oral dose; assay type: ADME, organism-based; details: in vivo
How it was run: (§2)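 Single oral dose of 10 mg/kg in methyl cellulose vehicle given to C57Bl6 mice. Plasma was sampled over a 24 h period. […]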

[16] = Tmax in C57Bl6 mouse at 10 mg/kg, po administered as single oral dose; assay type: ADME, organism-based; details: in vivo; how it was run: as §2
[17] = AUC (infinity) in C57Bl6 mouse at 10 mg/kg, po administered as single oral dose; assay type: ADME, organism-based; details: in vivo; how it was run: as §2
Rattus norvegicus [18] = assay: Toxicity in Sprague-Dawley rat assessed as reduction in hematocrit level at 100 mg/kg for 4 weeks; assay type: organism-based; details: in vivo, 672 h
How it was run: (§3)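 Sprague-Dawley rats were treated at 100 and 1000 mg/kg. Hematocrit and plasma volume were assessed after 4 weeks of treatment and heart weight after 6 weeks. Each was compared with the control group by one-way ANOVA followed by Dunnett's test.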

Rattus norvegicus [19] = assay: Toxicity in Sprague-Dawley rat assessed as increase in plasma volume at 100 mg/kg for 4 weeks by evans blue dye based assay; assay type: organism-based; details: in vivo, 672 h; how it was run: as §3
Rattus norvegicus [20] = assay: Toxicity in Sprague-Dawley rat assessed as increase in heart weight at 100 mg/kg for 6 weeks; assay type: organism-based; details: in vivo, 1008 h; how it was run: as §3

| Compound | EC50 [9] | Emax [10] | EC50 [11] | Emax [12] | EC50 [13] | Emax [14] | further results |
| --- | --- | --- | --- | --- | --- | --- | --- |
| CCO[C@@H](Cc1ccc(OCCc2ccc(OS(C)(=O)=O)cc2)cc1)C(=O)O [TESAGLITAZAR] | – | – | – | – | – | – | Activity (Rattus norvegicus [1]): Toxic; Activity (Rattus norvegicus [2]): Toxic; Activity (Rattus norvegicus [3]): Toxic |
| CN(CCOc1ccc(CC2SC(=O)NC2=O)cc1)c1ccccn1 (centres undefined) [ROSIGLITAZONE] | – | – | – | – | – | – | Activity (Rattus norvegicus [4]): Toxic |
| CC(=O)CC(c1ccccc1)c1c(O)c2ccccc2oc1=O (centres undefined) [WARFARIN] | – | – | – | – | – | – | Papp A→B at 2 h, 10 µM [5]: 39.8 ×10⁻⁶ cm/s; Papp [6]: 0.7 ×10⁻⁶ cm/s; efflux ratio at 2 h, 10 µM [7]: 0.02; solubility [8]: 56 µM (≈ 17.3 µg/mL) |
| O=C(O)CCCc1cc2cc(C(F)(F)F)ccc2n1S(=O)(=O)c1ccc(Cl)cc1 | 2.82 µM | 45% | 1.65 µM | 38% | 0.629 µM | 36% | – |
| Cc1ccc(S(=O)(=O)n2c(CCCC(=O)O)cc3cc(Cl)ccc32)cc1 | > 5 µM | 36% | 1.08 µM | 29% | 0.277 µM | 30% | – |
| O=C(O)CCCc1cc2cc(C(F)(F)F)ccc2n1S(=O)(=O)c1cccc(OC(F)(F)F)c1 | 2.76 µM | 50% | 1.14 µM | 23% | 0.201 µM | 39% | – |
| Cc1ccc2c(c1)cc(CCCC(=O)O)n2S(=O)(=O)c1ccccc1 | 1.3 µM | 46% | > 5 µM | 45% | 0.284 µM | 38% | – |
| Cc1nc2cc(S(=O)(=O)n3c(CCCC(=O)O)cc4cc(Cl)ccc43)ccc2s1 | 2.36 µM | 22% | 1.1 µM | 20% | 0.175 µM | 39% | – |
| O=C(O)CCCc1cc2cc(C(F)(F)F)ccc2n1S(=O)(=O)c1ccccc1 | 1.2 µM | 48% | > 5 µM | 49% | 0.417 µM | 50% | – |
| O=C(O)CCCc1cc2cc(Cl)ccc2n1S(=O)(=O)c1ccccc1 | 0.956 µM | 51% | 0.645 µM | 46% | 0.284 µM | 46% | Cmax [15]: 11800 ng/mL; Tmax [16]: 1 h; AUC(0-inf) [17]: 51100 ng·h/mL |
| COc1ccc(OC(=O)N(CC(=O)O)Cc2ccc(OCCc3nc(-c4ccccc4)oc3C)cc2)cc1 [MURAGLITAZAR] | – | – | – | – | – | – | Activity (Rattus norvegicus [18]): Toxic; Activity (Rattus norvegicus [19]): Toxic; Activity (Rattus norvegicus [20]): Toxic |
| O=C(O)CCCc1cc2cc(Cl)ccc2n1S(=O)(=O)c1ccc2nc[nH]c2c1 | > 5 µM | 43% | > 5 µM | 20% | > 5 µM | 42% | – |
| O=C(O)CCCc1cc2cc(C(F)(F)F)ccc2n1S(=O)(=O)c1cccc(Cl)c1 | 2.42 µM | 70% | 2.03 µM | 21% | 0.256 µM | 49% | – |
| Nc1nc2ccc(S(=O)(=O)n3c(CCCC(=O)O)cc4cc(Cl)ccc43)cc2s1 | 1.26 µM | 57% | 0.919 µM | 82% | 0.041 µM | 74% | – |
